Series [1] is described as follows: Selectivity index, ratio of CC50 for human RD cells assessed as change in cell morphology to EC50 for Enterovirus 71. The class given is toxicity. Particulars: read-out: Ratio CC50/EC50. In outline:
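SI is CC50/EC50. CC50 is from microscopically detected morphology change in uninfected RD cells and EC50 from the EV71 CPE-reduction assay in RD cells.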

The subject of series [2] is Cystic fibrosis transmembrane conductance regulator (Homo sapiens), P13569 [F508del]. Nature of the series: Potentiator activity at CFTR F508 deletion mutant (unknown origin) expressed in HEK293 cells assessed as increase in aninon permeability at 10 uM […] by YFP probe based imaging method. The class given is cell-based.
Series [3] deals with Receptor-type tyrosine-protein kinase FLT3 (Homo sapiens) (UniProt P36888). Nature of the series: Inhibition of recombinant human N-terminal GST-tagged FLT3 (571 to 993 residues) expressed in baculovirus infected sf9 cells assessed as residual activity using myelin basic protein as substrate at 100 uM by ADP-Glo bioluminescence assay relative to control relative to control. In outline:
(§1)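 Kinase reactions followed manufacturer's instructions with 10-50 ng enzyme, in 10 µL for 10 min at 30 °C; NP-40 or BSA added for some kinases. Compound at 100 µM. Residual activity is the mean of two independent replicates.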
(ADP-Glo first removes unused ATP, then detects ADP through luciferase.)

Another series relates to Coxsackievirus B3. Nature of the series: Antiviral activity against Coxsackievirus B3 after 2 to 3 days by cell based MTS assay. The class given is functional. As to conditions: Enterovirus B.
A short description of series [4]: Inhibition of full length recombinant His6-tagged PI4K3alpha (unknown origin) expressed in Sf9 insect cells assessed as residual activity at 100 uM using PI : PS as substrate in presence of [gamma-33P]-ATP by scintillation counting method relative to control. Particulars: Homo sapiens.
Series [5] concerns Enterovirus A71. In words: Antiviral activity against Enterovirus 71 TW/1956/05 clinical isolates incubated for 2 to 3 days. The class given is functional. Particulars: Enterovirus A.
Series [6] in a line: Cytotoxicity against human RD cells after 2 to 3 days by MTS method. The class given is cell-based. Summed up:
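Uninfected RD cells, 20 000/well in 2% FCS medium, run in parallel with the antiviral assay. Three 8-step 1:5 dilution series from 100 μM, 2-3 days. Read-out by 5% MTS, 1.5 h at 37 °C, absorbance 498 nm, as % of untreated controls. CC50 is the 50% metabolic activity point, median of 3 curves.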
For orientation: Formazan colour is commonly taken as a measure of viable cells.

Series [7] has as its target Serine/threonine-protein kinase pim-1 (Homo sapiens) (UniProt P11309). In words: Inhibition of recombinant human N-terminal GST-tagged pim1 expressed in baculovirus infected sf9 cells assessed as residual activity using KRRRLASLR as substrate at 100 uM by ADP-Glo bioluminescence assay relative to control relative to control. In outline:
as §1

Series [8] has as its system Enterovirus A71. Nature of the series: Antiviral activity against Enterovirus 71 TW/70902/08 clinical isolates incubated for 2 to 3 days. In kind it is functional. Particulars: Enterovirus A.
A short description of series [9]: Cytotoxicity against human RD cells assessed as change in cell morphology by microscopic method. In kind it is cell-based. In outline: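 Uninfected, compound-treated RD cells were inspected by microscope. CC50 was taken from microscopically detectable alteration of cell morphology.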
The subject of series [10] is Enterovirus A71. Nature of the series: Antiviral activity against Enterovirus 71 H08300 461#812 clinical isolates incubated for 2 to 3 days. In kind it is functional. Particulars: Enterovirus A.
The target of series [11] is CDK9/Cyclin K (Homo sapiens) (UniProt P50750+O75909). In words: Inhibition of full-length recombinant human N-terminal GST-tagged CDK9/cyclin K expressed in baculovirus infected sf9 cells assessed as residual activity at 100 uM using KTFCGTPEYLAPEVRREPRILSEEEQEMFRDFDYIADWC as substrate by ADP-Glo bioluminescence assay relative to control relative to control. In outline: as §1

The target of series [12] is CDK2/Cyclin A2 (Homo sapiens) (UniProt P24941+P20248). Nature of the series: Inhibition of full-length recombinant human N-terminal GST-tagged CDK2/cyclin A2 expressed in baculovirus infected sf9 cells assessed as residual activity at 100 uM using histone H1 as substrate by ADP-Glo bioluminescence assay relative to control relative to control. In outline: as §1
Series [13] in a line: Inhibition of full length recombinant His6-tagged PI4K3beta (unknown origin) expressed in Sf9 insect cells using PI : PS as substrate in presence of [gamma-33P]-ATP by scintillation counting method. Also on record: species or system Homo sapiens. Particulars: read-out: IC50.
Series [14] deals with Tyrosine-protein kinase HCK (Homo sapiens) (UniProt P08631). In words: Inhibition of full-length recombinant human HCK assessed as residual activity at 100 uM using poly(Glu,Tyr)4:1 as substrate by ADP-Glo bioluminescence assay relative to control relative to control. In outline:
as §1

A further series deals with Poliovirus 1. Nature of the series: Antiviral activity against Poliovirus 1 after 2 to 3 days by cell based MTS assay. Particulars: Enterovirus C. The class given is functional. In outline: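 Vero cells seeded at 20 000/well in MEM with 2% FCS. Three 8-step 1:5 dilution series from 100 μM, then virus, then cells; 2–3 days until maximal CPE. Read-out: 5% MTS for 1.5 h at 37°C, absorbance at 498 nm, expressed as % of untreated controls. EC50 taken as the median of 3 dose-response curves.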

The target of series [15] is Glycogen synthase kinase-3 beta (Homo sapiens) (UniProt P49841). Nature of the series: Inhibition of full-length recombinant human N-terminal GST-tagged GSK3beta expressed in baculovirus infected sf9 cells assessed as residual activity at 100 uM using YRRAAVPPSPSLSRHSSPHQ(pS)EDEEE as substrate by ADP-Glo bioluminescence assay relative to control relative to control. In outline: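 Kinase run per the manufacturer's instructions with 10–50 ng enzyme in 10 μL at 30 °C for 10 min. NP-40 or BSA was added for some kinases. Compound was tested at 100 μM, with activity given as % residual. Values are the mean of two independent replicates.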

A further series concerns rhinovirus B14. Nature of the series: Antiviral activity against Rhinovirus 14 after 2 to 3 days by cell based MTS assay. The class given is functional. Particulars: Rhinovirus B; read-out: EC50.
Series [16] has as its system Enterovirus A71. Nature of the series: Antiviral activity against Enterovirus 71 11316 clinical isolates incubated for 2 to 3 days. The class given is functional. Particulars: Enterovirus A.
In series [17] the target is Proto-oncogene tyrosine-protein kinase Src (Homo sapiens) (UniProt P12931). In words: Inhibition of full-length recombinant human N-terminal GST-tagged SRC expressed in Escherichia coli assessed as residual activity at 100 uM using KVEKIGEGTYGVVYK-amide as substrate by ADP-Glo bioluminescence assay relative to control relative to control. Summed up: as §1
For series [18], the system named is Cystic fibrosis transmembrane conductance regulator (Homo sapiens), P13569 [F508del]. In words: Corrector activity at CFTR F508 deletion mutant (unknown origin) expressed in HEK293 cells assessed as increase in steady-state level of F508 deletion mutant at plasma membrane at 10 uM preincubated for 24 hrs followed by compound washout by pHTomato dye based fluorescence imaging method. In kind it is cell-based. Summed up:
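HEK293 cells were transiently transfected (Lipofectamine 2000) with F508del-CFTR-pHTomato plus co-expressed soluble eGFP, then kept 24 h at 37 °C. Next, 24 h at 30 °C with 10 μM drug. Imaging in pH 7.4 HEPES buffer, then extracellular pH shifted to ~6.5 (MES) and ~8.8 (Tris). The eGFP-normalized fluorescence rise (ΔF) estimates membrane CFTR.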

In series [19] the test system is Enterovirus A71. Nature of the series: Antiviral activity against Enterovirus 71 TW/2429/04 clinical isolates incubated for 2 to 3 days. In kind it is functional. As to conditions: Enterovirus A.
Series [20] in a line: Selectivity index, ratio of CC50 for human RD cells to EC50 for Enterovirus 71. In kind it is toxicity. Particulars: read-out: Ratio CC50/EC50. Summed up: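 SI is CC50/EC50. CC50 is from the MTS assay on uninfected RD cells and EC50 from the EV71 CPE-reduction assay, both medians of three dose-response curves run in parallel.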

The record followed here is ChEMBL document CHEMBL3997800, “Discovery of Multitarget Agents Active as Broad-Spectrum Antivirals and Correctors of Cystic Fibrosis Transmembrane Conductance Regulator for Associated Pulmonary Diseases” (J Med Chem, 2017).

pEC50, pIC50: −log10 of the molar value. Activity calls are given as the source filed them. The rule behind the calls is not given here.

Chain of Cystic fibrosis transmembrane conductance regulator (Homo sapiens), P13569 [F508del] (P13569 as listed by the source): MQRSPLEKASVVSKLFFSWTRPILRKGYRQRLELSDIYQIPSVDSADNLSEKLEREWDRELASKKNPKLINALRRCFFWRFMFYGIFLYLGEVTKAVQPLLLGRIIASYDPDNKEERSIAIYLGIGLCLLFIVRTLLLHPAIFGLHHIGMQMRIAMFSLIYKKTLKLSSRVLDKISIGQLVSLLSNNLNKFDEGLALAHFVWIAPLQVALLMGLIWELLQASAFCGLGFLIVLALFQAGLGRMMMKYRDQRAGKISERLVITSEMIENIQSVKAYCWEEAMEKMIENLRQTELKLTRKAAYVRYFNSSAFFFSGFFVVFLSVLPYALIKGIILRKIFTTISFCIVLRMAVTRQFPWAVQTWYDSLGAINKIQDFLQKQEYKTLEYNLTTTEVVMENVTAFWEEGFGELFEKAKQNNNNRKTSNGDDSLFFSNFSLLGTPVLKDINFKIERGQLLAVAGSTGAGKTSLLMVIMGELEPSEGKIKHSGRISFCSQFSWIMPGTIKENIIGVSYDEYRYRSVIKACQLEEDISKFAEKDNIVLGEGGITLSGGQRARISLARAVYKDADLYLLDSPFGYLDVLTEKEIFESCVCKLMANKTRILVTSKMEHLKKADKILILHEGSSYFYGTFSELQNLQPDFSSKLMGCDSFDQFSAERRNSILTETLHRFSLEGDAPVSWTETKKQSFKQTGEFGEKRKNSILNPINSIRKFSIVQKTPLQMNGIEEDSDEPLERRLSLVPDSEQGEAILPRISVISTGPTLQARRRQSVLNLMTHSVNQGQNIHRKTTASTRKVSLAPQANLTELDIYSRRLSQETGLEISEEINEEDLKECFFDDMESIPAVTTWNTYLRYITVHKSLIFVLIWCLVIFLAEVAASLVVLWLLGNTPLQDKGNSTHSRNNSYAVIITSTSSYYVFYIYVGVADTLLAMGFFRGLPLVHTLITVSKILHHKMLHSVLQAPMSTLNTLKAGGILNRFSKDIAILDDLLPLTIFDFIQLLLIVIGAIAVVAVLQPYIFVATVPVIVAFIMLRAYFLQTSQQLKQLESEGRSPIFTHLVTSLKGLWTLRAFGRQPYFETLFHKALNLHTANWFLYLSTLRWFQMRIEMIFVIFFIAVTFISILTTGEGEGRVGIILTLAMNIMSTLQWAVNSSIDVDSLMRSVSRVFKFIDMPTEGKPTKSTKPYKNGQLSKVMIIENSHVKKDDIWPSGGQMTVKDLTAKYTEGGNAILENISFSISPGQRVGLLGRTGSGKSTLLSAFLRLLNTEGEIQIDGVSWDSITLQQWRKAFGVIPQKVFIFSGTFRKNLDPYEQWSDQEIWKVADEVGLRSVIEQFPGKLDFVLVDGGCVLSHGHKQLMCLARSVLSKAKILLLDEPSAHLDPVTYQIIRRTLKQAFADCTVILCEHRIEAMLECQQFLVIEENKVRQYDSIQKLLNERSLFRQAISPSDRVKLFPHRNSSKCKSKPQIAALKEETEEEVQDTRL
Chain of Glycogen synthase kinase-3 beta (Homo sapiens) (P49841 whole entry, looked up): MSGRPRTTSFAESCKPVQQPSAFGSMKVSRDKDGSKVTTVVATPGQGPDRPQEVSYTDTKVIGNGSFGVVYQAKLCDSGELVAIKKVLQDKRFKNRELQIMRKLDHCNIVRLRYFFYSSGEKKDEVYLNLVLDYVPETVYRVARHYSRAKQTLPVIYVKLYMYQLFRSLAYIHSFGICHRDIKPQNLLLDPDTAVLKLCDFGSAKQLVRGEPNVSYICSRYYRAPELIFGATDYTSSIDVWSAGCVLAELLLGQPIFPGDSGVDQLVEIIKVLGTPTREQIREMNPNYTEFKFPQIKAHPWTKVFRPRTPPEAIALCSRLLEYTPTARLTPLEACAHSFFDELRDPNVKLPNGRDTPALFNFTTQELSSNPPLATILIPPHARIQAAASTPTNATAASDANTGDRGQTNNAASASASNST
Chain of Receptor-type tyrosine-protein kinase FLT3 (Homo sapiens) (P36888 whole entry, the tested form may be a part): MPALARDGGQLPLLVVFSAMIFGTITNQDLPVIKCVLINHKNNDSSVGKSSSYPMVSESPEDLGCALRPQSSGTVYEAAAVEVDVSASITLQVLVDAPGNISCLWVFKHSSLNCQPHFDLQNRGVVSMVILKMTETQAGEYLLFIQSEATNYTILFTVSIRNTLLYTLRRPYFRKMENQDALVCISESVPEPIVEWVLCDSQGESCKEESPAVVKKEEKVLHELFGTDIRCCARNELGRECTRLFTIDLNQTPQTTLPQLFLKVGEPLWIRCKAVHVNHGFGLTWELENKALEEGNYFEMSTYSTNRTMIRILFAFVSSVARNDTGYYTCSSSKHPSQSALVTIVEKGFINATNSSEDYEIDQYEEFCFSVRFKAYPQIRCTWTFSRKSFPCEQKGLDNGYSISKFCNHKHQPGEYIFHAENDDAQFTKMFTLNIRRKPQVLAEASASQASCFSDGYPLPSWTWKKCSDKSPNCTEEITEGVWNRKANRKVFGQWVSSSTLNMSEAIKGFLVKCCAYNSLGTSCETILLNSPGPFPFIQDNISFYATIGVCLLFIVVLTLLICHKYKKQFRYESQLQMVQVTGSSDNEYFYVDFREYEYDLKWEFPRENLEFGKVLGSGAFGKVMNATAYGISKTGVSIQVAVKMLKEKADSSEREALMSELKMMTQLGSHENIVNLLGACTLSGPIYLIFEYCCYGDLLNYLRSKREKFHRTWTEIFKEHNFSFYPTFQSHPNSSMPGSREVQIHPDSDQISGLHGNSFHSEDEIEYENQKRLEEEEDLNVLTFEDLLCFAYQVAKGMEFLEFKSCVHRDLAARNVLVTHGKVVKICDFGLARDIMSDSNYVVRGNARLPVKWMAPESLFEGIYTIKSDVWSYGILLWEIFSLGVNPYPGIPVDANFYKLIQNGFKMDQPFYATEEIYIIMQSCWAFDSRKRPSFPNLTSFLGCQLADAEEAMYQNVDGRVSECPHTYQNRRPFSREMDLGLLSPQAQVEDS
Chain of Serine/threonine-protein kinase pim-1 (Homo sapiens) (P11309 whole entry, looked up): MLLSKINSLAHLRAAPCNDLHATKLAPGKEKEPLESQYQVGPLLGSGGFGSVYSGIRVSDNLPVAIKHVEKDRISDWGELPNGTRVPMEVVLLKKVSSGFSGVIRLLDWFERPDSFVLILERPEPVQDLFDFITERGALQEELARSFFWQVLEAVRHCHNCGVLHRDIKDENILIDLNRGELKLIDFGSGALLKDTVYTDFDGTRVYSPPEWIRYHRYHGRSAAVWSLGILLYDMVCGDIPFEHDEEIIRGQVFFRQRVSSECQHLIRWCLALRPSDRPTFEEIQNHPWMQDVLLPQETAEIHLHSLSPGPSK
Chain of Tyrosine-protein kinase HCK (Homo sapiens) (P08631 2-526 limits assumed): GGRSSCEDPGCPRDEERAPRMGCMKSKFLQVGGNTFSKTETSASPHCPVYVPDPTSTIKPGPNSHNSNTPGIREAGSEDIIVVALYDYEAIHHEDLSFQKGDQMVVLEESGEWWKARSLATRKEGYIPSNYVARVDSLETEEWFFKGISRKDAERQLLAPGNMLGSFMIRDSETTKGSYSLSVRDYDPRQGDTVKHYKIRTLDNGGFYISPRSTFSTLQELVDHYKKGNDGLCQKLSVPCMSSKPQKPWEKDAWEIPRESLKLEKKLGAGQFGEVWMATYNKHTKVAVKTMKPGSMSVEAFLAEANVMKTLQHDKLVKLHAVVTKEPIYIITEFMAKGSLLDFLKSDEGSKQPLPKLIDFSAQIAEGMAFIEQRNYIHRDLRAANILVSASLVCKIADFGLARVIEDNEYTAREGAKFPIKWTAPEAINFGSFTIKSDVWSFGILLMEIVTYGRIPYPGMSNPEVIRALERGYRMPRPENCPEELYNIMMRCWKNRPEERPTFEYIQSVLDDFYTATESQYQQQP
Chain of Proto-oncogene tyrosine-protein kinase Src (Homo sapiens) (P12931 2-536 limits assumed): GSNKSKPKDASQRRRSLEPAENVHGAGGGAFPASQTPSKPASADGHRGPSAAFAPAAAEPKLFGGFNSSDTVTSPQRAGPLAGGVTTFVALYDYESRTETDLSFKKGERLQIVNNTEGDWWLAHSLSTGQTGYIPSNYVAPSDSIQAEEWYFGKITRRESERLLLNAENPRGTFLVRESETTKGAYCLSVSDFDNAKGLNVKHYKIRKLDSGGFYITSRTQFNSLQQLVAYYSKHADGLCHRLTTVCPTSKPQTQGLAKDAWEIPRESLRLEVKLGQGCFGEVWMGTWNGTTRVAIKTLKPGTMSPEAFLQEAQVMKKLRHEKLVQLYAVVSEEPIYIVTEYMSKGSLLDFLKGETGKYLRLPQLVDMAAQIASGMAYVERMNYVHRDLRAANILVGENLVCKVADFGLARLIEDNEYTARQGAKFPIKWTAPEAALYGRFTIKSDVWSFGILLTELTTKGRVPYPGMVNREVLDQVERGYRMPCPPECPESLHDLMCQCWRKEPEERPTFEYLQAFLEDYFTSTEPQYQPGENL

Regarding `CC(=O)c1cccc(Nc2nc(-c3sc(NC(=O)OC(C)(C)C)nc3C)cs2)c1`, the selectivity ratio in [1] was 71.1; in series [20], 29.7. Besides, in series [2], the result was inactive. The Activity amounted to 59% in series [3]; 69% in [4]; 70% in [7]; 49% in series [11]; 62% in [12]; 100% in [14]. Further, the Activity in series [15] amounted to 79%; in series [17], 32%. The pEC50 with Coxsackievirus B3 is 5.56; in the series with Enterovirus A71 [5] it was more than 5.86; in the series with Enterovirus A71 [8], 5.45; in the series on Enterovirus A71 [10], 6.01; with Poliovirus 1, 4.88; with rhinovirus B14, less than 3.63. Further, the pEC50 with Enterovirus A71 [16] was more than 5.86; in the series on Enterovirus A71 [19], 5.93. For the same compound, the figures for the CC50 in series [6] and in [9] were 42.3 µM and 101 µM, respectively. Also, in series [13], the pIC50 is 5.33. In series [18], the outcome was Active.

One may read the pEC50 as the EC50 on a negative log10 scale, so that one unit is a factor of ten. As a reminder, the CC50 is the concentration that lowers cell viability or growth by half. For orientation: pIC50 means the negative decadic logarithm of the IC50, by convention in mol/L.
